Activity calls are given as the source filed them. The rule behind the calls is not given here.
Columns and labels:
Urea transporter 2 = target: T1, Urea transporter 2 (Rattus norvegicus, UniProt Q62668); assay: Inhibition of rat UT-A1 expressed in MDCK-UT-A1-AQP1-YFP cells after 15 mins by fluorescence assay; format: cell-based
T1 sequence (Q62668 whole entry): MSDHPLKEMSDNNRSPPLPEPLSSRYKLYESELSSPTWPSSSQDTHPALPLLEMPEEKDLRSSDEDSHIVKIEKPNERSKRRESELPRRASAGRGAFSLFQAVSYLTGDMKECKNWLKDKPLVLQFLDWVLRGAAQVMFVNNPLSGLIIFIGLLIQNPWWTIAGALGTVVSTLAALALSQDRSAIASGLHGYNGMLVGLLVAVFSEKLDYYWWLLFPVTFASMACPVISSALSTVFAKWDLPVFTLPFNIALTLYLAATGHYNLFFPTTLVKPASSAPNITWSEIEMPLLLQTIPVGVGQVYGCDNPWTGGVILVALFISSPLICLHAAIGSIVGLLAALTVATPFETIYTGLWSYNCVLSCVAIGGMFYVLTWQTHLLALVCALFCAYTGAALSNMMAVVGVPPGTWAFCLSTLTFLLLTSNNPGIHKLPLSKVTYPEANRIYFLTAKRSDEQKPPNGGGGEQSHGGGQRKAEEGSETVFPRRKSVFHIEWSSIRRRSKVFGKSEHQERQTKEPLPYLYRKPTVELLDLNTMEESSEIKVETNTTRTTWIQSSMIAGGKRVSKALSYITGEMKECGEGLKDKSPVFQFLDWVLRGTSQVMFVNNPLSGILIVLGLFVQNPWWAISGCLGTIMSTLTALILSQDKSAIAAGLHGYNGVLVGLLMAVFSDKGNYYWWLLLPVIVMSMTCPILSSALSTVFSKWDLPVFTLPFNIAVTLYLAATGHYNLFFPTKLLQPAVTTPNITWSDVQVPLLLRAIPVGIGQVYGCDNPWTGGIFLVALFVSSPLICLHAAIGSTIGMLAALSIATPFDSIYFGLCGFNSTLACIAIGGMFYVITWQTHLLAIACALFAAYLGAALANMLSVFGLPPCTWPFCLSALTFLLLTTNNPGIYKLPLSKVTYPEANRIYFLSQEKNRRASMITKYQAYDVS

Urea transporter 1 = target: T2, Urea transporter 1 (Rattus norvegicus, UniProt P97689); assay: Inhibition of UT-B in rat whole blood after 15 mins by RBC lysis assay; format: tissue-based
T2 sequence (P97689 whole entry): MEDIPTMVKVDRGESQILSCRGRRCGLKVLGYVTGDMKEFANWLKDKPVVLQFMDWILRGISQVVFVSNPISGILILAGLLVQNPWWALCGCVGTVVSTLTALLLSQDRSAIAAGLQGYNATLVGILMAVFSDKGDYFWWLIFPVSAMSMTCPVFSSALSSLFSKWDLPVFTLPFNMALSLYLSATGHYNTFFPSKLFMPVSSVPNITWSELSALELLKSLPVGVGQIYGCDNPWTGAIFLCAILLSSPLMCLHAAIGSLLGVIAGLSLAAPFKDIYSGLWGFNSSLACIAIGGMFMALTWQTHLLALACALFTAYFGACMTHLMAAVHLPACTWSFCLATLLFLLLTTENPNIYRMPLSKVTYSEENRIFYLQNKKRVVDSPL
In short: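 Whole rat blood diluted to ~1.5% hematocrit in PBS with 1.25 M acetamide. Erythrocytes exposed to compound for 15 min, then rapidly mixed with PBS. Lysis read as absorbance at 710 nm; % inhibition calculated relative to negative and positive controls.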

[1] = Metabolic stability in rat liver microsomes assessed as compound remaining after 15 mins by RP-HPLC analysis in presence of NADPH; format: ADME; conditions: read-out: Stability
In short: (§1)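 Compounds incubated with rat liver microsomes plus NADPH for up to 60 min. Parent loss and metabolite appearance followed by LC/MS.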

[2] = Drug metabolism in rat liver microsomes assessed as cytochrome P450 monooxygenase-mediated oxidation by LC/MS analysis; format: ADME; in short: as §1
[3] = Drug level in 1M NaOH treated with compound-18 assessed as compound formation; format: physicochemical
[4] = target: T3, Urea transporter 2 (Rattus norvegicus) (UniProt Q62668); assay: Non competitive inhibition of rat UT-A1 expressed in MDCK-UT-A1-AQP1-YFP cells at IC50 after 15 mins by fluorescence assay in presence of urea; format: cell-based
T3 sequence (whole entry): T1 sequence (Q62668 whole entry)

[5] = target: T3, Urea transporter 2 (Rattus norvegicus); assay: Reversible inhibition of rat UT-A1 expressed in MDCK-UT-A1-AQP1-YFP cells at IC50 measured 15 mins post compound washout by fluorescence assay; format: cell-based
[6] = target: T3, Urea transporter 2 (Rattus norvegicus); assay: Inhibition of rat UT-A1 expressed in MDCK-UT-A1-AQP1-YFP cells after 40 secs by fluorescence assay; format: cell-based
Liver microsome = assay: Drug metabolism in rat liver microsomes assessed as [M+ H-16] formation by LC/MS analysis; format: ADME; conditions: TDE = time-dependent effect
In short: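 Rat liver microsomes incubated with compound in presence of NADPH; disappearance of parent and appearance of metabolite followed by LC/MS over 60 min.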

IC50 (Urea transporter 2)	IC50 (Urea transporter 1)	SMILES	also measured
20 µM	30 µM	[N-]=[N+]=NCC(=O)Nc1ccc2c(c1)C(=O)c1cc(NC(=O)CN=[N+]=[N-])ccc1-2	
2 µM	1.2 µM	NC(=O)Nc1ccc2c(c1)C(=O)c1cc(NC(N)=O)ccc1-2	
12 µM	25 µM	CC(=O)Nc1ccc2c(c1)C(=NO)c1cc(NC(C)=O)ccc1-2	remaining at 0.25 h [1]: > 80%; Drug metabolism [2]: metabolite_notdetected
10 µM	7.5 µM	O=C1c2cc(NC(=O)C(F)(F)F)ccc2-c2ccc(NC(=O)C(F)(F)F)cc21	
> 50 µM	> 50 µM	Nc1ccc2c(c1)C(=O)c1cc(N)ccc1-2	
15 µM	5 µM	CCC(=O)Nc1ccc2c(c1)C(=O)c1cc(NC(=O)CC)ccc1-2	
> 50 µM	20 µM	CC(=O)Nc1ccc2c(c1)C(O)c1cc(NC(C)=O)ccc1-2	
18 µM	20 µM	CC(=O)Nc1cccc(C(=O)c2cccc(NC(C)=O)c2)c1	remaining at 0.25 h [1]: > 80%; Drug metabolism [2]: metabolite_notdetected

Second part, the compound before the results:

SMILES	IC50 (Urea transporter 2)	IC50 (Urea transporter 1)	also measured
CC(=O)Nc1ccc2c(c1)S(=O)(=O)c1cc(NC(C)=O)ccc1-2	15 µM	2 µM	remaining at 0.25 h [1]: > 80%; Drug metabolism [2]: metabolite_notdetected
O=C1c2cc([N+](=O)[O-])ccc2-c2ccc([N+](=O)[O-])cc21	> 50 µM	> 50 µM	
O=C(COCc1ccccc1)Nc1cccc(C(=O)c2cccc(NC(=O)COCc3ccccc3)c2)c1	> 50 µM	> 50 µM	
O=C(COCc1ccccc1)Nc1ccc2c(c1)C(=O)c1cc(NC(=O)COCc3ccccc3)ccc1-2	> 50 µM	> 50 µM	
Nc1cccc(C(=O)c2cccc(N)c2)c1	> 50 µM	> 50 µM	
O=C(CBr)Nc1ccc2c(c1)C(=O)c1cc(NC(=O)CBr)ccc1-2	30 µM	10 µM	
O=C(CO)Nc1ccc2c(c1)C(=O)c1cc(NC(=O)CO)ccc1-2	20 µM	25 µM	
CC(C)C(=O)Nc1ccc2c(c1)C(=O)c1cc(NC(=O)C(C)C)ccc1-2	18 µM	50 µM	
CS(=O)(=O)Nc1ccc2c(c1)C(=O)c1cc(NS(C)(=O)=O)ccc1-2	1.5 µM	2.5 µM	
CS(=O)(=O)Nc1cccc(C(=O)c2cccc(NS(C)(=O)=O)c2)c1	> 50 µM	30 µM	
CCCC(=O)Nc1ccc2c(c1)C(=O)c1cc(NC(=O)CCC)ccc1-2	> 50 µM	> 50 µM	
COCCOCC(=O)Nc1ccc2c(c1)C(=O)c1cc(NC(=O)COCCOC)ccc1-2	> 50 µM	50 µM	
CC(=O)/N=C1\C=CC2=c3ccc(NC(C)=O)cc3=CC2=C1			Drug metabolism [3]: metabolite_detected
O=C(O)/C=C\C(=O)Nc1ccc2c(c1)C(=O)c1cc(NC(=O)/C=C\C(=O)O)ccc1-2	30 µM	> 50 µM	
CC(=O)Nc1ccc2c(c1)C(=O)c1cc(NC(C)=O)ccc1-2	1 µM	1.5 µM	inhibition [4]: Active; inhibition [5]: Active; inhibition [6]: Active; remaining at 0.25 h [1]: 60%; Drug metabolism [2]: metabolite_notdetected; Drug metabolism (Liver microsome): tde
O=C1c2cc(N3CCCS3(=O)=O)ccc2-c2ccc(N3CCCS3(=O)=O)cc21	> 50 µM	> 50 µM	

Source: ChEMBL document CHEMBL3739289, “Discovery, synthesis and structure-activity analysis of symmetrical 2,7-disubstituted fluorenones as urea transporter inhibitors” (Medchemcomm, 2015)
